Laboratory results as given in paper PMC3791136 (Journal of the American Chemical Society, 2013).

Tested on: A2780 cells
Assay: Cytotoxicity with ER stress inhibitor salubrinal
Assay type: cell-based
Settings: salubrinal 10 μM
Outline: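 A2780 cells given the test compound alone or co-administered with salubrinal (10 μM, an ER stress inhibitor). IC50 values were compared with and without inhibitor, with cisplatin run alongside.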

`N.N.[Cl][Pt][Cl]` [cisplatin] was tested, and the “effect of salubrinal on toxicity” value was “limited effect”.
